{"source": "paper PMC6096382", "about": "(Theranostics, 2018)", "system": "human sural nerve", "assay_type": "binding", "settings": "topical 100 µM on human nerve sections from multiple patients", "procedure,_shortened": "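Human peripheral nerve from nerve-resection patients, cut as 10 µm unfixed sections, humidified 30 min. Test compound in 0.5X HBSS applied topically and incubated 30 min in a humidified chamber. Carboxyfluorescein served as the free-dye control. Sections were washed twice with 0.5X HBSS and once with PBS, then coverslipped and imaged at once on a dissecting scope or confocal (488 nm excitation, 515/25 nm emission, 10x air objective).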"}
{"substance": "carboxyfluorescein", "values": [{"measurement": "binding of free dye control to human nerve", "value": "only weak non-specific binding"}]}
